In brackets after ≈: the same amount, converted by molar mass.
How the values were obtained:
Assay type in all cases: functional
Escherichia coli [1] = test: Antibacterial activity was determined against Gram-negative Escherichia coli Vogel bacteria
In short: (§1)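 MICs, in micrograms per milliliter, were determined by standard microtitration (microdilution) techniques against each listed Gram-negative and Gram-positive strain.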

Enterobacter cloacae = test: Antibacterial activity was determined against Gram-negative Enterobacter cloacae HA2646 bacteria; in short: as §1
Escherichia coli [2] = test: Antibacterial activity was determined against Gram-negative Escherichia coli H560 bacteria; in short: as §1
Escherichia coli [3] = test: Protective dose against Escherichia coli H560 bacteria; details: read-out: PD50
In short: (§2)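 Acute lethal systemic infection model in female Charles River CD-1 mice. The value is the median protective dose (PD50, mg/kg), defined as the dose needed to protect 50% of mice from the lethal infection.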

Escherichia coli [4] = test: Gyrase-drug induced cleavage against Escherichia coli
In short: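 Compounds were tested for induction of DNA gyrase-mediated cleavage. The value is the minimum drug concentration giving linear DNA at an intensity matching that produced by oxolinic acid at 10 μg/mL.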

Klebsiella pneumoniae = test: Antibacterial activity was determined against Gram-negative Klebsiella pneumoniae MGH-2 bacteria; in short: as §1
Providencia rettgeri = test: Antibacterial activity was determined against Gram-negative Providencia rettgeri H1771 bacteria; in short: as §1
Pseudomonas aeruginosa = test: Antibacterial activity was determined against Gram-negative Pseudomonas aeruginosa UI-18 bacteria; in short: as §1
Staphylococcus aureus [5] = test: Antibacterial activity was determined against Gram-positive Staphylococcus aureus H228 bacteria; details: in the assay text read “Gram-positive” for “Gram-negative”; in short: as §1
Staphylococcus aureus [6] = test: Antibacterial activity was determined against Gram-positive Staphylococcus aureus UC-76 bacteria; details: in the assay text read “Gram-positive” for “Gram-negative”; in short: as §1
Streptococcus pneumoniae [7] = test: Protective dose against Streptococcus pneumoniae bacteria; details: read-out: PD50; in short: as §2
Streptococcus pneumoniae [8] = test: Antibacterial activity was determined against Gram-positive Streptococcus pneumoniae SV-1 bacteria; in short: as §1
Streptococcus pyogenes [9] = test: Antibacterial activity was determined against Gram-positive Streptococcus pyogenes C203 bacteria; in short: as §1
Streptococcus pyogenes [10] = test: Protective dose against Streptococcus pyogenes bacteria; details: read-out: PD50; in short: as §2
Enterococcus faecalis = test: Antibacterial activity was determined against Gram-positive Streptococcus faecalis MGH-2 bacteria; in short: as §1
Streptococcus pneumoniae [11] = test: Protective dose against Streptococcus pneumonia bacteria; details: read-out: PD50; in short: as §2

Row | Compound | MIC (Escherichia coli [1]) | MIC (Enterobacter cloacae) | MIC (Escherichia coli [2]) | ED50 (Escherichia coli [3]) | MEC (Escherichia coli [4]) | MIC (Klebsiella pneumoniae) | MIC (Providencia rettgeri) | MIC (Pseudomonas aeruginosa) | MIC (Staphylococcus aureus [5]) | MIC (Staphylococcus aureus [6]) | ED50 (Streptococcus pneumoniae [7]) | MIC (Streptococcus pneumoniae [8]) | MIC (Streptococcus pyogenes [9]) | ED50 (Streptococcus pyogenes [10]) | MIC (Enterococcus faecalis) | ED50 (Streptococcus pneumoniae [11])
1 | NCC1CN(c2c(F)cc3c(=O)c(C(=O)O)cn(C4CC4)c3c2F)CC1c1ccccc1 (stereo not drawn) | 0.1 µg/mL (≈ 0.228 µM) | 0.2 µg/mL (≈ 0.455 µM) | 0.013 µg/mL (≈ 0.0296 µM) | 27 mg/kg | 2.62 µg/mL | 0.1 µg/mL (≈ 0.228 µM) | 0.4 µg/mL (≈ 0.91 µM) | 1.6 µg/mL (≈ 3.64 µM) | 0.013 µg/mL (≈ 0.0296 µM) | 0.006 µg/mL (≈ 0.0137 µM) | 25 mg/kg | 0.006 µg/mL (≈ 0.0137 µM) | 0.013 µg/mL (≈ 0.0296 µM) | 11 mg/kg | 0.013 µg/mL (≈ 0.0296 µM) | 
2 | NCC1CCN(c2c(F)cc3c(=O)c(C(=O)O)cn(C4CC4)c3c2F)C1 (stereo not drawn) | 0.025 µg/mL (≈ 0.0688 µM) | 0.05 µg/mL (≈ 0.138 µM) | 0.006 µg/mL (≈ 0.0165 µM) | 6 mg/kg | 0.25 µg/mL | 0.05 µg/mL (≈ 0.138 µM) | 0.1 µg/mL (≈ 0.275 µM) | 0.2 µg/mL (≈ 0.55 µM) | 0.025 µg/mL (≈ 0.0688 µM) | 0.003 µg/mL (≈ 0.00826 µM) |  | 0.006 µg/mL (≈ 0.0165 µM) | 0.013 µg/mL (≈ 0.0358 µM) | 4 mg/kg | 0.025 µg/mL (≈ 0.0688 µM) | 10 mg/kg
3 | NC1CCN(c2c(F)cc3c(=O)c(C(=O)O)cn(C4CC4)c3c2F)C1 (stereo not drawn) | 0.013 µg/mL (≈ 0.0372 µM) | 0.025 µg/mL (≈ 0.0716 µM) | 0.006 µg/mL (≈ 0.0172 µM) | 1 mg/kg | 0.1 µg/mL | 0.025 µg/mL (≈ 0.0716 µM) | 0.05 µg/mL (≈ 0.143 µM) | 0.1 µg/mL (≈ 0.286 µM) | 0.05 µg/mL (≈ 0.143 µM) | 0.025 µg/mL (≈ 0.0716 µM) |  | 0.05 µg/mL (≈ 0.143 µM) | 0.05 µg/mL (≈ 0.143 µM) | 7.5 mg/kg | 0.05 µg/mL (≈ 0.143 µM) | 15 mg/kg
4 | NCC1(c2ccccc2)CCN(c2c(F)cc3c(=O)c(C(=O)O)cn(C4CC4)c3c2F)C1 (stereo not drawn) | 0.05 µg/mL (≈ 0.114 µM) | 0.05 µg/mL (≈ 0.114 µM) | 0.013 µg/mL (≈ 0.0296 µM) | 14 mg/kg | 2.62 µg/mL | 0.1 µg/mL (≈ 0.228 µM) | 0.2 µg/mL (≈ 0.455 µM) | 0.8 µg/mL (≈ 1.82 µM) | 0.025 µg/mL (≈ 0.0569 µM) | 0.013 µg/mL (≈ 0.0296 µM) |  | 0.013 µg/mL (≈ 0.0296 µM) | 0.05 µg/mL (≈ 0.114 µM) | 21 mg/kg | 0.05 µg/mL (≈ 0.114 µM) | 
5 | CN(C)CC1(c2ccccc2)CCN(c2c(F)cc3c(=O)c(C(=O)O)cn(C4CC4)c3c2F)C1 (stereo not drawn) | 0.05 µg/mL (≈ 0.107 µM) | 0.05 µg/mL (≈ 0.107 µM) | 0.013 µg/mL (≈ 0.0278 µM) | 50 mg/kg | 2.62 µg/mL | 0.1 µg/mL (≈ 0.214 µM) | 0.1 µg/mL (≈ 0.214 µM) | 0.4 µg/mL (≈ 0.856 µM) | 0.05 µg/mL (≈ 0.107 µM) | 0.05 µg/mL (≈ 0.107 µM) |  | 0.006 µg/mL (≈ 0.0128 µM) | 0.025 µg/mL (≈ 0.0535 µM) |  | 0.05 µg/mL (≈ 0.107 µM) | 
6 | NC1(c2ccccc2)CCN(c2c(F)cc3c(=O)c(C(=O)O)cn(C4CC4)c3c2F)C1 (stereo not drawn) | 0.025 µg/mL (≈ 0.0588 µM) | 0.006 µg/mL (≈ 0.0141 µM) | 0.013 µg/mL (≈ 0.0306 µM) | 12 mg/kg | 0.55 µg/mL | 0.05 µg/mL (≈ 0.118 µM) | 0.05 µg/mL (≈ 0.118 µM) | 0.2 µg/mL (≈ 0.47 µM) | 0.013 µg/mL (≈ 0.0306 µM) | 0.006 µg/mL (≈ 0.0141 µM) |  | 0.013 µg/mL (≈ 0.0306 µM) | 0.05 µg/mL (≈ 0.118 µM) | 12 mg/kg | 0.05 µg/mL (≈ 0.118 µM) | 
7 | CCNCC1(c2ccccc2)CCN(c2c(F)cc3c(=O)c(C(=O)O)cn(C4CC4)c3c2F)C1 (stereo not drawn) | 0.4 µg/mL (≈ 0.856 µM) | 0.8 µg/mL (≈ 1.71 µM) | 0.1 µg/mL (≈ 0.214 µM) | 37 mg/kg | 2.62 µg/mL | 0.8 µg/mL (≈ 1.71 µM) | 1.6 µg/mL (≈ 3.42 µM) | 3.1 µg/mL (≈ 6.63 µM) | 0.1 µg/mL (≈ 0.214 µM) | 0.05 µg/mL (≈ 0.107 µM) |  | 0.025 µg/mL (≈ 0.0535 µM) | 0.1 µg/mL (≈ 0.214 µM) |  | 0.2 µg/mL (≈ 0.428 µM) | 
8 | NC1CN(c2c(F)cc3c(=O)c(C(=O)O)cn(C4CC4)c3c2F)CC1c1ccccc1 (stereo not drawn) | 0.1 µg/mL (≈ 0.235 µM) | 0.2 µg/mL (≈ 0.47 µM) | 0.025 µg/mL (≈ 0.0588 µM) |  | 2.75 µg/mL | 0.2 µg/mL (≈ 0.47 µM) | 0.4 µg/mL (≈ 0.94 µM) | 1.6 µg/mL (≈ 3.76 µM) | 0.05 µg/mL (≈ 0.118 µM) | 0.025 µg/mL (≈ 0.0588 µM) |  | 0.1 µg/mL (≈ 0.235 µM) | 0.1 µg/mL (≈ 0.235 µM) |  | 0.1 µg/mL (≈ 0.235 µM) | 
9 | CC1(CN)CCN(c2c(F)cc3c(=O)c(C(=O)O)cn(C4CC4)c3c2F)C1 (stereo not drawn) | 0.05 µg/mL (≈ 0.132 µM) | 0.025 µg/mL (≈ 0.0662 µM) | 0.013 µg/mL (≈ 0.0344 µM) | 2.1 mg/kg | 2.62 µg/mL | 0.1 µg/mL (≈ 0.265 µM) | 0.2 µg/mL (≈ 0.53 µM) | 0.4 µg/mL (≈ 1.06 µM) | 0.013 µg/mL (≈ 0.0344 µM) | 0.003 µg/mL (≈ 0.00795 µM) |  | 0.006 µg/mL (≈ 0.0159 µM) | 0.025 µg/mL (≈ 0.0662 µM) | 9 mg/kg | 0.013 µg/mL (≈ 0.0344 µM) | 5 mg/kg
10 | CC1(N)CCN(c2c(F)cc3c(=O)c(C(=O)O)cn(C4CC4)c3c2F)C1 (stereo not drawn) | 0.2 µg/mL (≈ 0.55 µM) | 0.2 µg/mL (≈ 0.55 µM) | 0.2 µg/mL (≈ 0.55 µM) |  | 0.8 µg/mL | 0.4 µg/mL (≈ 1.1 µM) | 0.8 µg/mL (≈ 2.2 µM) | 3.1 µg/mL (≈ 8.53 µM) | 0.8 µg/mL (≈ 2.2 µM) | 0.2 µg/mL (≈ 0.55 µM) |  | 0.8 µg/mL (≈ 2.2 µM) | 0.8 µg/mL (≈ 2.2 µM) |  | 1.6 µg/mL (≈ 4.4 µM) | 
